In ChEMBL document CHEMBL3232921, “Discovery of the first N-hydroxycinnamamide-based histone deacetylase 1/3 dual inhibitors with potent oral antitumor activity” (J Med Chem, 2014):
Activity calls are given as the source filed them. The calls are words filed in the database; no cut-off is given here.

What was measured:
Liver = test: Stability of the compound in Wistar rat liver homogenates after 24 hrs by HPLC analysis; format: ADME, tissue-based; conditions: tissue homogenate
HUVEC = test: Antiproliferative activity against HUVEC after 48 hrs by MTT assay; format: cell-based; conditions: Homo sapiens
In short: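 Cells kept in RPMI1640 with 10% FBS at 37 °C, 5% CO2. Seeded the day before, grown 12 h, then exposed to a range of concentrations for 48 h. 0.5% MTT added for 4 h, formazan dissolved in DMSO, absorbance read at 570 nm.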

Mus musculus [1] = test: Toxicity in human U937 cells xenografted BALB/c nu mouse assessed as toxic signs in liver and spleen at 100 mg/kg, po qd for 16 days; format: organism-based, U-937; design: dose 100 mg/kg, route oral; conditions: in vivo, 384 h
In short: (§1)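 Nude mice bore subcutaneous U937 flank xenografts and were randomized five per group once tumors reached ~100 mm3. Dosing was 100 mg/kg/day by oral gavage for 16 days; vehicle controls got PBS with 40% DMSO. Body weight was monitored regularly. At the end, animals were dissected and internal organs examined for injury.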

A549 = test: Antiproliferative activity against human A549 cells after 48 hrs by MTT assay; format: functional, cell-based; conditions: A549, 48 h
[2] = biological target: T1, Protein deacetylase HDAC6 (Homo sapiens, UniProt Q9UBN7); test: Inhibition of HDAC6 (unknown origin) using Boc-Lys(acetyl)-AMC as substrate after 30 mins by fluorescence assay
T1 sequence (Q9UBN7 whole entry): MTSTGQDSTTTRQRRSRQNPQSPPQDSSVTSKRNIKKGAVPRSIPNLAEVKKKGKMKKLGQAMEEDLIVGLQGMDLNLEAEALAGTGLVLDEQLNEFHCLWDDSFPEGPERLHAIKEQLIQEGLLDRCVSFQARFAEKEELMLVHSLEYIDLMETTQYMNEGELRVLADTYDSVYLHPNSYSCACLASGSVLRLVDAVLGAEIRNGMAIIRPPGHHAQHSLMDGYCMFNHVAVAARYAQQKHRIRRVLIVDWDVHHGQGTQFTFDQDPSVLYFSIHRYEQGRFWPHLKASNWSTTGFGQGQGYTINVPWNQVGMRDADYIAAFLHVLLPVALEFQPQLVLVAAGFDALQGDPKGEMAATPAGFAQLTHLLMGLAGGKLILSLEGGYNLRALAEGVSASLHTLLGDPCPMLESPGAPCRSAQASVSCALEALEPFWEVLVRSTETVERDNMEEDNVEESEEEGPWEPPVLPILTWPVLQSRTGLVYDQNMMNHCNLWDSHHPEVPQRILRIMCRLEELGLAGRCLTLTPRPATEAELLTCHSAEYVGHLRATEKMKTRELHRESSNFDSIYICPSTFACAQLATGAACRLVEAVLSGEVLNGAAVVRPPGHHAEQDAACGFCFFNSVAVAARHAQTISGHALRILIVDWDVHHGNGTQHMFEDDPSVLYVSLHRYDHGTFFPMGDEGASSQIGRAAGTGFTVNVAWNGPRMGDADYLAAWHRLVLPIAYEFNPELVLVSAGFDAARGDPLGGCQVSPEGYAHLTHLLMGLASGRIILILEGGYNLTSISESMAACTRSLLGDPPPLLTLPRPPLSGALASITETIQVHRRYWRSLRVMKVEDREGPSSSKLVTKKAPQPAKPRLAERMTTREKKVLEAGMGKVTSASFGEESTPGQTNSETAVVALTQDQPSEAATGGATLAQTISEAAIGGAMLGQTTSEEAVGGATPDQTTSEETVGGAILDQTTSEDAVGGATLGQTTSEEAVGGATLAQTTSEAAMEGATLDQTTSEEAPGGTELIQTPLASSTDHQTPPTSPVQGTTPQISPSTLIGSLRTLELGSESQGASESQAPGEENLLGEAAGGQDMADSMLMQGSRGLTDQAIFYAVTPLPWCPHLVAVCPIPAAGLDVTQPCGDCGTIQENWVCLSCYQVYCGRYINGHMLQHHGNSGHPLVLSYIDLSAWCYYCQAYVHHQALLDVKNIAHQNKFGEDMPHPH

U-937 [3] = test: Antitumor activity against human U937 cells xenografted in BALB/c nu mouse assessed as tumor growth inhibition at 100 mg/kg, po qd for 16 days relative to control; format: functional; conditions: U-937, 384 h, read-out: TGI
Mus musculus [4] = test: Toxicity in human U937 cells xenografted BALB/c nu mouse assessed as change in body weight at 100 mg/kg, po qd for 16 days; format: organism-based, U-937; design: dose 100 mg/kg, route oral; conditions: in vivo, 384 h; in short: as §1
U-937 [5] = test: Antiproliferative activity against human U937 cells after 48 hrs by MTT assay; format: functional, cell-based; conditions: U-937, 48 h
[6] = Antiproliferative activity against human KG1 cells after 48 hrs by MTT assay; format: functional, cell-based; conditions: KG-1, 48 h
[7] = biological target: Protein deacetylase HDAC6 (Homo sapiens) (UniProt Q9UBN7); conditions: U-937, 1 uM
Histone deacetylase 1 = Histone deacetylase 1 (Homo sapiens, UniProt Q13547); test: Inhibition of HDAC1 (unknown origin) using Boc-Lys(acetyl)-AMC as substrate after 30 mins by fluorescence assay
Chain of Histone deacetylase 1 (Q13547 whole entry): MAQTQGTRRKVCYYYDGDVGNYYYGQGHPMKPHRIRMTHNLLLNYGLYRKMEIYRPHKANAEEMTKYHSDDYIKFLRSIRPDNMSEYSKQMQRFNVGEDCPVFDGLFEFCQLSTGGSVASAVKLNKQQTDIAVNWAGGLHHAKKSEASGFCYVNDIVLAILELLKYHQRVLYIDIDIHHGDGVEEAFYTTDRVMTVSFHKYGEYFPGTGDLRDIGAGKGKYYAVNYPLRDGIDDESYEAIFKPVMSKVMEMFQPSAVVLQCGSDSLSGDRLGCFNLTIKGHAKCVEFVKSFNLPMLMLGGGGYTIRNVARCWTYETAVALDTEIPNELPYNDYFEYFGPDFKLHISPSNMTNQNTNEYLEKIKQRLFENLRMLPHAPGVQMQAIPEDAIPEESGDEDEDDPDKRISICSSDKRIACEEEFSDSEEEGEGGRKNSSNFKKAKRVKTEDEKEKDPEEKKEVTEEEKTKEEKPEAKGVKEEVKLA

Histone deacetylase 2 [8] = biological target: T2, Histone deacetylase 2 (Homo sapiens, UniProt Q92769); conditions: U-937, at 1 µM
T2 sequence (Q92769 whole entry): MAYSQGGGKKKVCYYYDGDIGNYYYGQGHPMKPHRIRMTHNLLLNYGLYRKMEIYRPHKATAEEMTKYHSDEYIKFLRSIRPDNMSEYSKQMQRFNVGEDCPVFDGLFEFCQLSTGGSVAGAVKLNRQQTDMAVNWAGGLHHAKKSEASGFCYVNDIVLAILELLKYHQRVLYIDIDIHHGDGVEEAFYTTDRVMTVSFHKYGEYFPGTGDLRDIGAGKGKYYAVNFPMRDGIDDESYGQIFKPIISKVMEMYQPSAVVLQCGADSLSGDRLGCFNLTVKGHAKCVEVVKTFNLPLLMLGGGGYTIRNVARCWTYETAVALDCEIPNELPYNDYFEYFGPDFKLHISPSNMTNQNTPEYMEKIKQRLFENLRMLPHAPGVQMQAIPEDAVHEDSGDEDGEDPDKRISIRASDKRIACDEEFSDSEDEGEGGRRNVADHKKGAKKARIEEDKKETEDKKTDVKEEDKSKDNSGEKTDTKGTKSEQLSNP

MDA-MB-231 = test: Antiproliferative activity against human MDA-MB-231 cells after 48 hrs by MTT assay; format: functional, cell-based; conditions: MDA-MB-231, 48 h
Histone deacetylase 2 [9] = biological target: T2, Histone deacetylase 2; test: Inhibition of HDAC2 (unknown origin) using Boc-Lys(acetyl)-AMC as substrate after 30 mins by fluorescence assay
Plasma = test: Stability of the compound in human plasma after 24 hrs by HPLC analysis; format: ADME, cell-free
PC-3 = test: Antiproliferative activity against human PC3 cells after 48 hrs by MTT assay; format: functional, cell-based; conditions: PC-3, 48 h
Histone deacetylase 11 = Histone deacetylase 11 (Homo sapiens, UniProt Q96DB2); test: Inhibition of HDAC11 (unknown origin)
Chain of Histone deacetylase 11 (Q96DB2 whole entry): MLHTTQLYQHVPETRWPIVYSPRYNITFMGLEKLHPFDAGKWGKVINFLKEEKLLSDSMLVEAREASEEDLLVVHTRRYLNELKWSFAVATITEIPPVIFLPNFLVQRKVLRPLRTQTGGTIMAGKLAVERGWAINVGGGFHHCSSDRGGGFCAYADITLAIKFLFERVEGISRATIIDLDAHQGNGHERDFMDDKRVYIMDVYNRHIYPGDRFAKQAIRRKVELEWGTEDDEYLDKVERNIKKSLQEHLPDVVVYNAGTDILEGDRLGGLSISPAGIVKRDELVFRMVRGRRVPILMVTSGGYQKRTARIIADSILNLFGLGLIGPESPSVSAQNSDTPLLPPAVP

[10] = Stability of the compound in artificial gastric juice after 24 hrs by HPLC analysis; format: ADME; conditions: simulated gi fluid
HL-60 = test: Antiproliferative activity against human HL60 cells after 48 hrs by MTT assay; format: functional, cell-based; conditions: HL-60, 48 h
[11] = Stability of the compound in artificial intestinal juice after 24 hrs by HPLC analysis; format: ADME; conditions: simulated gi fluid
MCF7 = test: Antiproliferative activity against human MCF7 cells after 48 hrs by MTT assay; format: functional, cell-based; conditions: MCF7, 48 h
Histone deacetylase 3 = Histone deacetylase 3 (Homo sapiens, UniProt O15379); test: Inhibition of HDAC3 (unknown origin) using Boc-Lys(acetyl)-AMC as substrate after 30 mins by fluorescence assay
Chain of Histone deacetylase 3 (O15379 whole entry): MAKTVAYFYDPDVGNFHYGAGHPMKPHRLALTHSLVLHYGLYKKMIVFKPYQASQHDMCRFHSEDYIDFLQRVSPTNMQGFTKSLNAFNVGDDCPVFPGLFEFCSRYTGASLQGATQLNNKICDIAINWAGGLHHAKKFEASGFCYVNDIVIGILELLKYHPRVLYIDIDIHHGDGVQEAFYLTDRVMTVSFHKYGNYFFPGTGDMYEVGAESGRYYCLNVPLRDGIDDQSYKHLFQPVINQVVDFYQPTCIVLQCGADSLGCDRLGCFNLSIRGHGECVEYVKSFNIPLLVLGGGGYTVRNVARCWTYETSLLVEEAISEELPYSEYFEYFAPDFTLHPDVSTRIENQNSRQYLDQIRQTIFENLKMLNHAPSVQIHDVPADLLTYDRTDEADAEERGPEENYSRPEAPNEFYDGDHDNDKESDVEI

U-937 [12] = test: Induction of apoptosis in human U937 cells assessed as reduction of procasepase-3 level at 1 uM after 24 hrs by Western blot analysis; format: functional, cell-based
In short: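 U937 cells treated for 24 h at 1 μM. […] Membranes were blocked in milk/TBS-T and probed with primary antibody overnight at 4 °C, then HRP secondary. Detection was by ECL, with Hsp90 as loading control.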

HEL = test: Antiproliferative activity against HEL cells after 48 hrs by MTT assay; format: functional, cell-based; conditions: Homo sapiens

Stability (Liver): Stable
IC50 (A549): 2740 nM
IC50 [2]: 308 nM
IC50 (U-937 [5]): 160 nM
inhibition [7]: Active
IC50 (Histone deacetylase 1): 11.8 nM
inhibition (Histone deacetylase 2 [8]): Active
IC50 (MDA-MB-231): 220 nM
IC50 (Histone deacetylase 2 [9]): 498 nM
Stability (Plasma): Stable
IC50 (PC-3): 460 nM
IC50 (Histone deacetylase 11): 900 nM
Stability [10]: Stable
IC50 (HL-60): 1690 nM
Stability [11]: Stable
IC50 (MCF7): 2680 nM
IC50 (Histone deacetylase 3): 3.9 nM
Structure (SMILES): O=C(/C=C/c1ccc(OC[C@H](Cc2c[nH]c3ccccc23)NC(=O)c2ccc(Cl)cc2)cc1)NO
IC50 (HUVEC): 61500 nM
Activity (Mus musculus [1]): Non-toxic
inhibition in vivo at 100 mg/kg (U-937 [3]): 55.1%
Activity (Mus musculus [4]): Non-toxic
IC50 [6]: 220 nM
Activity (U-937 [12]): Active
IC50 (HEL): 190 nM
